A short description of series [1]: Acid dissociation constant was measured. Format: ADME.
Series [2] has as its system Rattus norvegicus. Put plainly: Compound was evaluated in vivo for its ability to stimulate release of [125I]-labeled T3 and T4 after administration of varying doses. Format: functional. The procedure, abridged:
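Varying doses of analogue were given in vivo, with ¹²⁵I-labeled T₃ and T₄ measured afterwards. Potency is expressed relative to TRH.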

Series [3] is filed under the species Rattus norvegicus. Put plainly: CNS activity was measured by the ability to restore the anticonvulsant effect of methazolamide in reserpine treated rats. Format: functional. Also noted: unit not given beside the values. In short, it runs like this:
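Rats pretreated with reserpine received varying doses of analogue, and the read-out was restoration of methazolamide's anticonvulsant activity. Potency is expressed relative to TRH.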

Molecules are shown by their SMILES.

`NC(=O)[C@@H]1CSCN1C(=O)[C@H](Cc1c[nH]cn1)NC(=O)[C@@H]1CCCC(=O)N1` [listing 1 of 2 here] came in with a pKa in series [1] of 6.1. In turn, `NC(=O)[C@@H]1CSCN1C(=O)[C@H](Cc1c[nH]cn1)NC(=O)[C@@H]1CCCC(=O)N1` [listing 2 of 2 here] registered a Hormonal activity in series [2] of 1. Besides, in series [3], the CNS activity worked out at 35. Molecule `NC(=O)[C@@H]1CCCN1C(=O)[C@H](Cc1c[nH]cn1)NC(=O)[C@@H]1CCCC(=O)N1` had a Hormonal activity in series [2] of 1. The same molecule displayed a pKa in series [1] of 6.18. In addition, in series [3], the CNS activity is recorded as 4. For `COC(=O)[C@@H]1CCCCN1C(=O)[C@H](Cc1c[nH]cn1)NC(=O)[C@@H]1CCC(=O)N1` [listing 1 of 2 here], the Hormonal activity in series [2] came to 0.2. The molecule also registered a CNS activity in series [3] of 1. For the molecule `COC(=O)[C@@H]1CCCCN1C(=O)[C@H](Cc1c[nH]cn1)NC(=O)[C@@H]1CCC(=O)N1` [listing 2 of 2 here], the pKa in series [1] was found to be 6.18. As for `COC(=O)[C@@H]1CCCCN1C(=O)[C@H](Cc1c[nH]cn1)NC(=O)[C@@H]1CCCC(=O)N1`, the Hormonal activity in series [2] is recorded as 0.02. Further, the CNS activity in series [3] was 0.9.

As usually defined, the pKa is the negative logarithm of the acid dissociation constant.
